pCIP destab – p/CIP-EGFP fusion destabilizers, primary screen, fluorescence, F442A cells. 16 h. 290,000 tested, 0.01% active. decrease of EGFP signal, % at 10 µM. Q05BA5. AID 1984, 2009;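 active = EGFP signal decrease of at least 30% at 10 µM or well 3 SD below plate mean, unless failing retest; inactive = the rest, including hits failing retest or dose response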
Beta2AR agonist – beta2AR agonists driving receptor internalization, primary screen, cell-based, FAP fluorogen, flow cytometry | Beta-2 adrenergic receptor (Homo sapiens), P07550 | Am2.2-beta2AR cells | response, % (no concentration beside the values) | 340,000 tested, 0.43% active;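 active = response above a set limit, near 3 SD of response in nonfluorescent compounds, cut at about 42% in these data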
Target sequence (P07550 whole entry, looked up): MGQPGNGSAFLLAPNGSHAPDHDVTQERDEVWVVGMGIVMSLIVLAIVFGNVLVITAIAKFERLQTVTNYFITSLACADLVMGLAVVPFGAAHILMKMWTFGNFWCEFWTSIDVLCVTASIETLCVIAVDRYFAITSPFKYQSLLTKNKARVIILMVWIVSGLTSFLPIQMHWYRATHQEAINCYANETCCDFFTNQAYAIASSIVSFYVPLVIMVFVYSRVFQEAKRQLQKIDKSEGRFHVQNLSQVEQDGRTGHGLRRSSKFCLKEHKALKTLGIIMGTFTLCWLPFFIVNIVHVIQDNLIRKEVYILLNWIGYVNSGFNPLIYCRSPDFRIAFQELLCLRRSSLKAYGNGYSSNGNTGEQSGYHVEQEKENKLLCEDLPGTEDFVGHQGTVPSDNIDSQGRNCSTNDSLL
UPR CHOP act – activators of apoptotic CHOP UPR arm, primary screen, cell-based, CHO-CHOP luciferase reporter, luminescence, uHTS | 330,000 tested, 0.34% active | activation, % at 10 µM | AID 449763, 2010 | UPR activation; percent of tunicamycin response over DMSO baseline;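 active = at 10 µM dose, activation of 40% or more, normalized to positive control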;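 also: 100% = tunicamycin at 10 µg/mL and 0% = DMSO alone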
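assay system = CHO CHOP reporter cells | amount = 500 CHO-CHOP cells per well | buffer or medium = F12 with 10% FBS | incubation = 16-18 h cell attachment, then 6 h compound exposure, 37 °C | detection = luminescence read with Steady-Glo | read-out = percent activation relative to tunicamycin control | controls = tunicamycin high control, DMSO low control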
Dynein cargo inh – inhibitors of GR-EGFP nuclear translocation, primary screen, dynein cargo transport inhibitor project, imaging, high-content, 3617.4 mouse cells; test concentration mostly 20 µM; stimulated with dexamethasone, 1 µM; hits give low values; z-score, hits read low; 220,000 tested, 0.47% active;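 active = plate z-score of nuclear minus cytoplasmic receptor signal below a set negative limit, without overly bright fluorescence or cell loss, cut at about -3.5 in these data, passing the limit was not always enough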;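 also: z-score of nuclear minus cytoplasmic ring GR-EGFP intensity difference per well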
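medium = tetracycline-free induction medium containing charcoal-stripped FBS | probe or stimulus = dexamethasone, 1.0 µM final | timing = 48 h induction, then 1 h compound, then 30 min agonist, 37 °C | detection = automated 10x imaging of fixed Hoechst-stained cells | read-out basis = nuclear versus cytoplasmic GR-EGFP signal, averaged per well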
UPR XBP1 act – activators of adaptive XBP1 UPR arm, primary screen, cell-based, CHO-XBP1 luciferase reporter, luminescence, uHTS; IRE1-XBP1 UPR activation; percent of tunicamycin response, DMSO as zero; activation, % at 20 µM; 330,000 tested, 0.33% active;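 active = versus positive control, 20 µM dose yields 30% or more activation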;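 also: 100% = tunicamycin at 10 µg/mL and 0% = DMSO only wells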
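Material – CHO cell line with stable XBP1 luciferase reporter · Buffer or medium – F12 plus 10% FBS · Compound – single point, 20 µM final compound, 1% DMSO · Schedule – 16-18 h cell attachment at 37 °C, then 6 h compound exposure · Signal – Steady-Glo luminescence read · Benchmarks – high control tunicamycin 10 µg/mL final, low control DMSO vehicle only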
CHOP inh – inhibitors of CHOP promoter induction, primary screen, cell-based, unfolded protein response, luciferase reporter; inhibition, % at 10 µM; 220,000 tested, 3.8% active; CHO-K1 CHOP-promoter luciferase, tunicamycin-induced, 15-18 h;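 active = compounds that reduced the stress-induced luciferase reporter signal by more than about 70% of percent inhibition, limit read from the data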;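 also: 0% = tunicamycin plus vehicle and 100% = wells without tunicamycin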
CHOP confirm – retest of CHOP induction inhibitors, confirmation, cell-based. shares compounds with CHOP inh. CHO-CHOP promoter luciferase reporter, tunicamycin-induced, luminescence. inhibition, % at 10 µM. 2,100 tested, 45% active;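 active = mean of three repeat readings of reporter signal inhibition above a set limit, cut at about 70% in these data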;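 also: 0% = tunicamycin plus vehicle and 100% = wells lacking tunicamycin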
Numbers without * were called inactive; / = not tested or not shown. Shown is part of a subset that was picked to be rich in hits.

SMILES | pCIP destab | Beta2AR agonist | UPR CHOP act | Dynein cargo inh | UPR XBP1 act | CHOP inh | CHOP confirm
C=C(C)[C@@H]1CC[C@]2(C(=O)O)CC[C@]3(C)[C@H](CC[C@@H]4[C@@]5(C)CC[C@H](O)C(C)(C)[C@@H]5CC[C@]43C)[C@@H]12 | -2 | 4 | 1 | -0.23 | 12 | 103* | 66
C=C(C)COc1ccc(-c2[nH]ncc2-c2ccccc2)c(O)c1 | -6 | -3 | -1 | 0.49 | 2 | 102* | 24
COc1ccc(/C(C)=N/NC(=S)NCCc2ccccc2)c(O)c1 | -12 | 2 | 1 | / | 1 | / | /
CCOC(=O)C1(CCC(=O)OCc2ccccc2)CCCCC1=O (stereo unspecified) | / | 0 | / | / | / | / | /
CC(C)CNC(=O)c1cccc(NC(=O)c2ccc3c(c2)C(=O)N(C)C3=O)c1 | -4 | -4 | 0 | / | -4 | / | /
COC(=O)/C=C/S(=O)(=O)c1ccc(NC(C)=O)cc1 | -28 | 21 | -10 | -3.9* | -8 | / | 64
Cn1c(=O)c(C(=O)Nc2ncccc2O)c(O)c2ccccc21 | 7 | -5 | 0 | 0.65 | 1 | 110* | 84*
O=C1C[C@@H]2c3c(cccc3CN1Cc1ccc(Br)cc1)C[C@@H](O)[C@H]2O | / | -7 | / | / | / | / | /
N=c1c2c(ncn1Cc1ccco1)Oc1cc(O)ccc1C2c1ccccc1 (stereo unspecified) | -7 | 5 | -1 | -0.63 | -4 | 30 | /
COc1ccc(-c2cnc(OC(C)(C)C)nc2OC(C)(C)C)cc1OC | -13 | 6 | -1 | 0.15 | 3 | 106* | 89*
O=C(C[n+]1cccc(NC(=O)c2ccccc2)c1)c1cccc([N+](=O)[O-])c1 | -2 | -1 | 2 | -1.6 | -1 | -9 | /
C=CCc1cccc(/C=N/NC(=O)CCCNc2ccc(C)cc2)c1O | -6 | -2 | / | 1.9 | / | 97* | 75*
CC(=O)Nc1ccc(-c2nnc(SCC(=O)c3ccc4c(c3)Cc3ccccc3-4)n2C)cc1 | -15 | 2 | 0 | 0.32 | 1 | 105* | -86
CCC(C)(C)NC(=O)C(c1cccn1C)N(C(=O)Cn1nnc2ccccc21)c1ccc(F)cc1 (stereo unspecified) | -7 | 2 | -1 | 0.83 | 3 | 96* | 79*
O=C1NC(=O)C2C1C(c1cccs1)NN2Cc1ccccc1 (stereo unspecified) | -2 | 2 | -1 | 0.44 | 1 | 6 | /
CC1CC(=O)Nc2ccccc2N1C(=O)Cn1cnc2ccc(Br)cc2c1=O (stereo unspecified) | / | -3 | 2 | / | -2 | / | /
Cn1c(=O)c2c(nc(Sc3ncnn3CC(=O)NC(C)(C)C)n2C)n(C)c1=O | -15 | 3 | 1 | 1.4 | -3 | 100* | 15
O=C1/C(=C/c2ccncc2)Cc2ccccc21 | / | -1 | 0 | / | -2 | / | /
O=[N+]([O-])c1ccc(N2CCN(c3ccccc3O)CC2)c(Cl)c1 | -11 | 5 | 0 | -0.62 | -1 | 96* | 17
CCCCc1ccc(Nc2nc(CCC)cc(=O)[nH]2)cc1 | -4 | 0 | 1 | -0.6 | 2 | 107* | 98*
C=CCc1cc(C=Nc2ccc(N3CCOCC3)cc2)cc(OCC)c1O | / | 4 | / | / | / | / | /
O=C(NCCCNC(=O)c1cccnc1)c1ccc(Cl)cc1 | 3 | -4 | -1 | / | 7 | / | /
COc1ccc(CCNC(=O)c2c(C)nn(-c3ccccc3)c2Cl)cc1OC | -10 | -5 | 0 | / | -3 | / | /
O=C(Nc1ccc(F)cc1)Nc1nnc(-c2ccco2)s1 | 37 | 0 | 5 | -0.83 | 1 | 96* | 12
CCOc1ccc2nc(NC(=O)CSc3nc4c(c(=O)n(C)c(=O)n4C)n3C(C)C)sc2c1 | -5 | 8 | 1 | -0.51 | 4 | 105* | 84*
SMILES | pCIP destab | Beta2AR agonist | UPR CHOP act | Dynein cargo inh | UPR XBP1 act | CHOP inh | CHOP confirm
O=[N+]([O-])c1ccc(O)c(/C=N/Nc2ccccn2)c1 | -3 | 8 | / | 2.4 | / | 105* | 11
O=C(O)CSc1ccc(NC(=O)Nc2ccccc2F)cc1 | 1 | 3 | 0 | 0.011 | -6 | -4 | /
CCCOc1ccc(/C=N/NC(=S)Nc2ccccc2[N+](=O)[O-])c(O)c1 | 5 | / | / | -0.21 | / | 101* | 32
CCn1cc(/C=N/NC(=O)c2ccc3c(c2)OCO3)cn1 | 4 | 2 | 1 | -0.042 | -1 | 14 | /
Cc1ccc(S(=O)(=O)Nc2ccc(NC(=O)Nc3cccc(C(F)(F)F)c3)cc2)cc1 | -3 | 14 | 4 | 2.5 | -1 | 99* | 116*
CCCCCCNC(=O)CC(c1ccccc1)c1cc(Br)ccc1O (stereo unspecified) | 1 | 0 | 1 | 0.033 | -3 | 101* | 112*
CCCCCc1ccc(OCCCC[n+]2ccccc2)c(CCCCC)c1 | -3 | 12 | 0 | 1.3 | -3 | -21 | /
C=CCc1cc(C)ccc1OCC(O)CN1CCN(c2ccccc2)CC1 (stereo unspecified) | 2 | -3 | 0 | -1.1 | -2 | 106* | 96*
COc1ccccc1/C=N/NC(=O)C(=O)Nc1ccccc1OC(F)(F)C(F)F | -4 | -7 | -1 | 0.77 | 0 | 13 | /
Cc1ccccc1CNc1ccc(C(CC(N)=O)NC(=O)c2ccc(Br)cc2)cc1[N+](=O)[O-] (stereo unspecified) | 4 | -9 | 0 | 0.41 | 0 | 103* | 24
Cc1ccc(C(=O)CSc2nc(C(C)C)nc3ccccc23)cc1 | -11 | -5 | 3 | -0.095 | 1 | -5 | /
CCNC(=O)NC(=O)C(C)OC(=O)c1oc2ccccc2c1CSC1CCCCC1 (stereo unspecified) | -4 | -3 | 0 | -0.001 | -1 | 99* | -2
Cc1ccc(-c2ccc(/C=C(\C#N)C(=O)Nc3cc(C)nn3-c3ccccc3)o2)cc1 | -3 | / | 55* | 1.6 | 46* | 104* | 89*
Cc1occc1-c1nnc(SCC(=O)c2c(N)n(C3CC3)c(=O)[nH]c2=O)n1C | / | -3 | 0 | / | 0 | / | /
CCOC(=O)c1cccc(NC(=O)CSc2nnc(COc3ccccc3C)o2)c1 | -24 | 8 | -1 | 0.67 | 0 | 108* | 12
CCCCc1nc2ccccc2c(=O)n1NC(=O)c1c(O)c2ccccc2n(C)c1=O | -13 | -8 | 12 | -0.016 | 2 | 98* | 92*
Cc1ccc(CNCc2cc3c(C(C)(C)C)nn(-c4ccccc4)c3[nH]c2=O)cc1 | -5 | 12 | 1 | -0.14 | 8 | 108* | 71*

Screens: PubChem BioAssay, several laboratories
